# Among all 240,000 compounds or so, about 950 (0.4%) were called active.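 The calls were made as follows: active = lipid droplet intensity inhibited by at least 50%, with more than 500 cells counted; inconclusive = wells with under 300 cells, treated as cytotoxic; inactive = the rest.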 Only a selection was taken, and actives are over-represented in it overall.
# Test: oleate-induced lipid droplet accumulation in AML12 cells – imaging, high-throughput imaging, BODIPY stain, primary screen (AID 1656);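 as to cell count: cells counted across two imaged fields per well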
# Conditions: AML12 mouse hepatocytes, oleate lipid droplets, at 6.5 µM; cell count: measured here: cell count, cytotoxicity flag; inhibition: stronger effect = higher value
# How it was run: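 Technique: fluorescence imaging, 20x objective, two fields per well / Assay system: AML12 hepatocytes (mouse) / Measure: % inhibition of lipid droplet signal / Doses: 6.5 µM single-point dosing / Incubation: overnight exposure / Reagent: 100 µM oleic acid challenge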
Compound,cell count,inhibition
COc1ccc(N(CC(=O)Nc2cc(OC)cc(OC)c2)S(=O)(=O)c2c(C)n[nH]c2C)cc1,704 cells,-4% (inactive)
CCOc1cc(NC(=O)Nc2ccccc2)c(OCC)cc1NC(=O)CC,783 cells,4.2% (inactive)
CCN(CCCNC(=O)CSc1cc(=O)n(C)c2cc(Cl)ccc12)Cc1ccccc1,704 cells,18.8% (inactive)
CC(C)CCn1c(=O)c2c(nc3n2CCCN3Cc2ccccc2)n(C)c1=O,827 cells,-12.4% (inactive)
COc1ccc(CN(CC(=O)NC2CCCC2)C(=O)CCC(=O)Nc2cc(C)on2)cc1,702 cells,-31.7% (inactive)
N#C/C(=C\C1=C(N2CCOCC2)C(=C\c2ccccc2)/CC1)C(=O)Nc1ccccc1F,430 cells,56.4% (active)
CCc1ccc(C(CNc2nc(C(F)(F)F)nc3ccccc23)N(C)C)cc1 (stereo not drawn),654 cells,-18.7% (inactive)
Cc1cccnc1CC(C)NC(=O)c1cc(COc2cncc(Cl)c2)on1 (stereo not drawn),704 cells,3.6% (inactive)
COc1ccc(C)cc1Nc1n[n+](-c2ccccc2)c(-c2cccc(Cl)c2Cl)s1,778 cells,-4.7% (inactive)
CC(NC(=O)c1ccccc1C(=O)O)c1ccc(-n2ccnc2)cc1 (stereo not drawn),807 cells,2.2% (inactive)
Cc1ccc2sc(N(CCN(C)C)C(=O)/C=C/c3cccs3)nc2c1C,660 cells,4.4% (inactive)
CCOCCCN(C)C1CCN(C(=O)c2oc3ccccc3c2NC(=O)COc2cccc(C)c2)CC1,640 cells,-24.8% (inactive)
CN1CCN(CCNC(=O)Nc2ccccc2[N+](=O)[O-])CC1,440 cells,10.2% (inactive)
CCOc1ccc(CCNC(=O)C2=C(C)C(=O)OC23CCC(C)CC3)cc1OCC (stereo not drawn),788 cells,17.6% (inactive)
CCOc1ccc(CCNC(=O)CCc2nnc3ccc(N4CCCC4)nn23)cc1OCC,752 cells,69.5% (active)
COc1ccc(OC)c(-c2csc(-c3cccs3)n2)c1,816 cells,69.1% (active)
N#C/C(=C\c1ccccc1C(F)(F)F)C(=O)Nc1ccccc1F,614 cells,1.8% (inactive)
CCn1cc(CN2CCN(CC(C)(C)C)C(CCO)C2)c2ccccc21 (stereo not drawn),814 cells,5.1% (inactive)
O=C(NCCCN1CCOCC1)c1cc(-c2ccccc2F)no1,726 cells,6.3% (inactive)
Cc1cc(C(=O)Cn2cnc3cc([N+](=O)[O-])ccc3c2=O)c(C)n1CC1CCCO1 (stereo not drawn),680 cells,-0.6% (inactive)

Compound,cell count,inhibition
CC(=O)N1c2ccc(S(=O)(=O)N3CCC(C(=O)N4CCN(c5ccccc5)CC4)CC3)cc2CC1C (stereo not drawn),669 cells,-1.7% (inactive)
CCN1C(=O)/C(=C2/Sc3ccccc3N2CCCS(=O)(=O)O)SC1=S,691 cells,-5.7% (inactive)
O=C(c1ccc(F)cc1)N1CCCC(C(=O)N2CCCCC2)C1 (stereo not drawn),708 cells,-8.5% (inactive)
CCCCN1C(=O)/C(=C/C=C2/C=Cc3ccccc3N2CC)SC1=S,734 cells,56.1% (active)
C=CCSc1nnc(N2C(=O)C(O)=C(C(=O)c3ccco3)C2c2ccc(F)cc2)s1 (stereo not drawn),710 cells,-21.4% (inactive)
COc1ccc(C(C(=O)NC(C)(C)C)N(Cc2ccc(F)cc2)C(=O)CCC(=O)Nc2cc(C)on2)cc1 (stereo not drawn),757 cells,96.7% (active)
CCOC(=O)CC1C(=O)NCCN1c1nc2c(C)cccn2c(=O)c1/C=C1\SC(=S)N(C(C)CC)C1=O (stereo not drawn),696 cells,36.8% (inactive)
Cc1ccc(NC(=O)CN2CCc3ccccc3C2)cc1,793 cells,7.1% (inactive)
Cc1cccn2c(=O)c(/C=C(\C#N)C(N)=O)c(N3CCCCCC3)nc12,788 cells,1.2% (inactive)
CCOC(=O)c1cccc(NC(=O)CCc2nnc3ccc(N4CCOCC4)nn23)c1,652 cells,-5.8% (inactive)
CC1CCN(c2nc3c(c(=O)[nH]c(=O)n3C)n2CCCc2ccccc2)CC1,572 cells,-14.6% (inactive)
CC(=O)Nc1cccc(Nc2nc(-c3cccs3)nc3ccccc23)c1,775 cells,2.7% (inactive)
CC1CC(C)CN(CCOc2cccc3ccccc23)C1 (stereo not drawn),797 cells,-2.9% (inactive)
COc1cccc(N(CC(=O)NC2CCCCCC2)S(=O)(=O)c2ccccc2)c1,750 cells,2.3% (inactive)
CCC(C(=O)NC1CCCCC1)N(C(=O)c1snc(C(N)=O)c1N)c1ccc(OC)cc1OC (stereo not drawn),820 cells,-0.1% (inactive)
CC(C)c1ccc(NC2CCCN(C(=O)c3ccncc3)C2)cc1 (stereo not drawn),631 cells,-2.4% (inactive)
O=S(=O)(c1ccc(Cl)cc1)c1nc(-c2ccco2)oc1N1CCCCC1,633 cells,-18% (inactive)
Cn1c(=O)[nH]c(=O)c2c1nc(N1CCN(C(c3ccccc3)c3ccccc3)CC1)n2CCO,768 cells,60.3% (active)
CCCc1cc(C(=O)N2CCCC(CO)(CCCc3ccccc3)C2)n(C)n1 (stereo not drawn),631 cells,-27.5% (inactive)

# Source: PubChem BioAssay AID1656 (Sanford-Burnham Center for Chemical Genomics, 2009)
